Measurements from ChEMBL document CHEMBL4477185, “Anacardic Acids from Knema hookeriana as Modulators of Bcl-xL/Bak and Mcl-1/Bid Interactions” (J Nat Prod, 2016).
The source made the active and inactive calls. No cut-off for these calls is given here.

Experiments:
Bcl-xL/BAK = Bcl-xL/BAK (Homo sapiens, UniProt Q07817); test: Inhibition of His-tagged Bcl-xL/5-carboxyfluorescein-Bak (unknown origin) after 1 hr by fluorescence polarization assay; assay type: protein assay
In short: (§1)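 Fluorescence polarization competition: a small molecule competes with a fluorescent-tagged BH3 peptide (Bak for Bcl-xL, Bid for Mcl-1) for binding to the anti-apoptotic protein. Run in triplicate.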

HCT-116 = test: Cytotoxicity against human HCT116 cells assessed as decrease in cell viability after 72 hrs by resazurin dye based fluorescence assay; assay type: functional
[1] = target: Induced myeloid leukemia cell differentiation protein Mcl-1/BH3-interacting domain death agonist (Homo sapiens, UniProt Q07820); test: Inhibition of His-tagged Mcl-1/5-carboxyfluorescein-Bid (unknown origin) after 1 hr by fluorescence polarization assay; assay type: protein assay; in short: as §1
Sequence of Induced myeloid leukemia cell differentiation protein Mcl-1/BH3-interacting domain death agonist (Q07820 whole entry, one chain of several, the tested form may be a part): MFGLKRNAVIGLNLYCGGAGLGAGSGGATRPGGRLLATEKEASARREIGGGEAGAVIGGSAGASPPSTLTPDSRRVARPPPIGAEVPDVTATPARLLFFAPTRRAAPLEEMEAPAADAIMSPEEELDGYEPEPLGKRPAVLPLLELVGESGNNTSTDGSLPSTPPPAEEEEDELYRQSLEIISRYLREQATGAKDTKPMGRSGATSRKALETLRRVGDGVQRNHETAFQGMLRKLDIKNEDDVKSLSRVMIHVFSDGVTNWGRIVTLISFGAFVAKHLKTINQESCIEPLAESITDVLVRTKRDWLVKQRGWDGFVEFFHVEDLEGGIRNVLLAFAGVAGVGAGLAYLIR

[2] = target: T1, BH3-interacting domain death agonist (Homo sapiens) (UniProt P55957); test: Binding affinity to Bid (unknown origin) at 2 equivalent assessed as interaction at Asp16/Ser17/Met18/Asp19 and Arg20 residues by 2D 1H-1H TOCSY analysis
T1 sequence (whole entry): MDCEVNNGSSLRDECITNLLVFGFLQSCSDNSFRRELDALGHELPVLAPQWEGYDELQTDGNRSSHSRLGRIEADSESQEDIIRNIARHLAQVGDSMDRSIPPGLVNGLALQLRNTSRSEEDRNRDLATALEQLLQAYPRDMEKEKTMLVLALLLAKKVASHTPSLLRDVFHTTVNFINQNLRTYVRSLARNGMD

[3] = target: T1, BH3-interacting domain death agonist (Homo sapiens); test: Binding affinity to Bid (unknown origin) assessed as induction of chemical shift perturbations by NMR titration method
[4] = target: Bcl-2-like protein 1 (Homo sapiens) (UniProt Q07817); test: Binding affinity to Bcl-XL (unknown origin) assessed as effect on protein HN resonances at 1.5 equivalent by HSQC 1H-15N NMR spectroscopy
Sequence of Bcl-2-like protein 1 (Homo sapiens) (Q07817 whole entry): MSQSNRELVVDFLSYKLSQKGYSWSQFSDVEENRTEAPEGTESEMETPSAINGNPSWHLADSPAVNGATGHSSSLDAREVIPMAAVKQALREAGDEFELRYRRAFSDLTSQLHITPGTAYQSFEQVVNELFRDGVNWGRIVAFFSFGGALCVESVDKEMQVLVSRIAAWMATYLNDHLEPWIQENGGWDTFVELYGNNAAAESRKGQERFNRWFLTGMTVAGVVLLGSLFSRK
In short: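 Ligand titration into Bcl-xL, followed by 1H-15N HSQC spectra recorded on an 800 MHz spectrometer with a 5 mm z-gradient TCI cryoprobe.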

[5] = target: T1, BH3-interacting domain death agonist (Homo sapiens); test: Binding affinity to Bid (unknown origin) assessed as micelles formation at 0.25 to 5 equivalent by 1H NMR spectra analysis
[6] = target: Induced myeloid leukemia cell differentiation protein Mcl-1 (Homo sapiens) (UniProt Q07820); test: Binding affinity to Mcl-1 (unknown origin) assessed as effect on protein HN resonances at 1.5 equivalent by HSQC 1H-15N NMR spectroscopy
Sequence of Induced myeloid leukemia cell differentiation protein Mcl-1 (Homo sapiens) (Q07820 whole entry): as the sequence (Q07820 whole entry, one chain of several, the tested form may be a part) above

Sequence of Bcl-xL/BAK (Q07817 whole entry): as the sequence (Q07817 whole entry) above
Sequence of Bcl-xL/BAK (Q16611 whole entry, further chain): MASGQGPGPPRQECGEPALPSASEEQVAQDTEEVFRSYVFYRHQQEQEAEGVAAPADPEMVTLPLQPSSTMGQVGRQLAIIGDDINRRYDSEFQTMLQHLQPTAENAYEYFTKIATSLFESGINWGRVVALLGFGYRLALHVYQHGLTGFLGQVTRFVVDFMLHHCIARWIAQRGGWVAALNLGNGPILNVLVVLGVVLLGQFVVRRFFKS

For `O=C(O)c1c(O)cccc1CCCCCCCCc1ccccc1`, the Ki (Bcl-xL/BAK) was 16.3 µM, the Activity (HCT-116) was “inactive” and the Ki [1] was 3.7 µM.

In the case of `CCCCCCCCCCCCCc1cccc(O)c1C(=O)O` [GINKGOLIC ACID 13:0], the Activity [2] is reported as “Active”, the Ki (Bcl-xL/BAK) is reported as 0.2 µM and the Activity [3] is reported as “Active”. For the same compound, the Activity [4] was “inactive”, the Activity (HCT-116) was “inactive” and the Activity [5] was “Dose-dependent effect”. For the same compound, the Activity [6] was “inactive” and the Ki [1] was 0.2 µM.

For `CC(C)=CCC[C@@H](C)[C@H]1C=C[C@@]2(C(=O)O)[C@H](CC(C)=C[C@@H]2/C=C(\C)C2CCC(C(=O)O)CC2)C1` (some centres undefined) [MEIOGYNIN A], the Ki (Bcl-xL/BAK) was 2.6 µM.

`CCCC/C=C\CCCCCc1cc(O)cc(O)c1C(C)=O` gave a Ki (Bcl-xL/BAK) greater than 23 µM and a Ki [1] greater than 33 µM.

With `CCCC/C=C\CCCCCCCc1cccc(O)c1` the Ki (Bcl-xL/BAK) was greater than 23 µM and the Ki [1] was greater than 33 µM.

For `CCCC/C=C\CCCCCc1cccc(O)c1C(=O)O`, the Ki (Bcl-xL/BAK) was 3.2 µM, the Activity (HCT-116) was “inactive” and the Ki [1] was 5.8 µM.

For `CCCC/C=C\CCCCCCCc1cccc(O)c1C(=O)O`, the Ki (Bcl-xL/BAK) was 0.3 µM, the Activity (HCT-116) was “inactive” and the Ki [1] was 0.2 µM.

Work on `CCCCCCCCCCCCCc1cccc(O)c1` yielded a Ki (Bcl-xL/BAK) greater than 23 µM and a Ki [1] greater than 33 µM.

In the case of `CCCCCCCCCc1cccc(O)c1C(=O)O`, the Ki (Bcl-xL/BAK) is reported as greater than 23 µM, the Activity (HCT-116) is reported as “inactive” and the Ki [1] is reported as 17.7 µM.

`CCCC/C=C\CCCCCCCc1cc(O)cc(O)c1C(C)=O` was tested, and the Ki (Bcl-xL/BAK) was greater than 23 µM and the Ki [1] was greater than 33 µM.

Work on `CCCCCCCCCCCc1cc(O)cc(O)c1C(C)=O` yielded a Ki (Bcl-xL/BAK) greater than 23 µM and a Ki [1] greater than 33 µM.

For `CCCCCCCCCCCc1cccc(O)c1C(=O)O`, the Ki (Bcl-xL/BAK) was 1.2 µM, the Activity (HCT-116) was “inactive” and the Ki [1] was 0.7 µM.
